Data published in ChEMBL document CHEMBL4007408, “Identification of Novel Triazole-Based Nicotinamide Phosphoribosyltransferase (NAMPT) Inhibitors Endowed with Antiproliferative and Antiinflammatory Activity” (J Med Chem, 2017).
Activity calls are given as the source filed them. No cut-off for these calls is given here.

Assays:
[1] = tested on: SH-SY5Y; test: Cytotoxicity against human SH-SY5Y cells assessed as reduction in cell viability after 56 hrs by MTT assay; type: functional, cell-based
[2] = tested on: Liver; test: Drug level in human liver microsomes treated with N-(biphenyl-2-yl)-8-(4-(pyridin-3-yl)-1H-1,2,3-triazol-1-yl)octanamide after 60 mins by LC-ESI-MS analysis; type: ADME, microsome
[3] = tested on: Liver; test: Drug level in Wistar Han rat liver microsomes treated with N-(biphenyl-2-yl)-8-(4-(pyridin-3-yl)-1H-1,2,3-triazol-1-yl)octanamide after 60 mins by LC-ESI-MS analysis; type: ADME, microsome
[4] = Half life in athymic Nu/Nu Harlan mouse at 10 mg/kg, iv administered as single dose up to 24 hrs by LC-ESI-MS analysis; type: ADME, organism-based; conditions: in vivo
[5] = molecular target: Nicotinamide phosphoribosyltransferase (Mus musculus, UniProt Q99KQ4); test: Inhibition of recombinant mouse NAMPT expressed in bacterial expression system using nicotinamide as substrate after 1 hr by fluorescence based NMNAT-3 enzyme coupled assay
[6] = tested on: Liver; test: Stability in human liver microsomes after 60 mins by LC-ESI-MS analysis; type: ADME, microsome; conditions: 1 h
[7] = tested on: A2780; test: Cytotoxicity against human A2780 cells assessed as reduction in cell viability; type: functional, cell-based
[8] = tested on: A2780; test: Antitumor activity against human A2780 cells xenografted in athymic nu/nu Harlan mouse assessed as reduction in tumor growth at 10 mg/kg, ip bid administered for 8 consecutive days; type: functional, organism-based
[9] = Drug metabolism in human liver microsomes assessed as mixed function oxidase mediated compound cleavage by measuring compound remaining after 60 mins in presence of NADPH-regenerating system by LC-UV analysis; type: ADME; conditions: read-out: Stability
How it was run: (§1)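 Substrate at 50 μM final, with rat or human liver microsomes at 1.0 mg/ml protein, in 50 mM Tris-HCl pH 7.4. Mix held 3.3 mM MgCl2, 1% acetonitrile and an NADPH-regenerating system (1.3 mM β-NADP, 3.3 mM glucose 6-phosphate, 0.4 U/ml G6PDH). Shaken 60 min at 37 °C, stopped with ice-cold acetonitrile. LC-UV gave % residual substrate versus a no-microsome control, mean of two replicates.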

[10] = Volume of distribution in athymic Nu/Nu Harlan mouse at 10 mg/kg, iv administered as single dose up to 24 hrs by LC-ESI-MS analysis; type: ADME, organism-based; conditions: in vivo
[11] = Drug metabolism in Wistar Han rat liver microsomes assessed as mixed function oxidase mediated compound cleavage by measuring compound remaining after 60 mins in presence of NADPH-regenerating system by LC-UV analysis; type: ADME; conditions: read-out: Stability; how it was run: as §1
[12] = Clearance in athymic Nu/Nu Harlan mouse at 10 mg/kg, iv administered as single dose up to 24 hrs by LC-ESI-MS analysis; type: ADME, organism-based; conditions: in vivo
[13] = tested on: Liver; test: Drug metabolism in Wistar Han rat liver microsomes assessed as pyridine N-oxidation after 60 mins in presence of NADPH-regenerating system by LC-UV analysis; type: ADME, microsome; conditions: 1 h
How it was run: (§2)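 Metabolites were characterized by LC-ESI-MSn on supernatants of 60 min, 37 °C incubations. Each used 50 μM substrate with rat or human liver microsomes (1.0 mg/ml protein) in 50 mM Tris-HCl pH 7.4 with 3.3 mM MgCl2, 1% acetonitrile and an NADPH-regenerating system. Reactions were quenched with cold acetonitrile and centrifuged.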

[14] = Stability in Wistar Han rat liver microsomes assessed as mixed function oxidase mediated compound cleavage after 60 mins in presence of NADPH-regenerating system by LC-UV analysis; type: ADME; conditions: 1 h; how it was run: as §1
[15] = tested on: Liver; test: Drug metabolism in human liver microsomes assessed as pyridine N-oxidation after 60 mins in presence of NADPH-regenerating system by LC-UV analysis; type: ADME, microsome; conditions: 1 h; how it was run: as §2
[16] = tested on: Liver; test: Stability in Wistar Han rat liver microsomes after 60 mins by LC-ESI-MS analysis; type: ADME, microsome; conditions: 1 h
[17] = tested on: Liver; test: Stability in human liver microsomes assessed as mixed function oxidase mediated compound cleavage after 60 mins in presence of NADPH-regenerating system by LC-UV analysis; type: ADME, microsome; conditions: 1 h; how it was run: as §1
[18] = AUC in athymic Nu/Nu Harlan mouse at 10 mg/kg, iv administered as single dose up to 24 hrs by LC-ESI-MS analysis; type: ADME, organism-based; design: time < 24 hr, dose 10 mg/kg, route intravenous; conditions: in vivo
[19] = molecular target: Nicotinamide phosphoribosyltransferase (Homo sapiens, UniProt P43490); test: Inhibition of NAMPT in human Jurkat T cells assessed as reduction in NAD levels; type: cell-based
[20] = tested on: Mus musculus; test: In vivo inhibition of NAMPT in DNBS-induced BALB/c mouse colitis model assessed as reduction in neutrophil infiltration by measuring myeloperoxidase levels at 20 mg/kg, ip bid administered for 3 days post DNBS challenge by ELISA; type: functional, organism-based
[21] = tested on: Mus musculus; test: In vivo inhibition of NAMPT in DNBS-induced BALB/c mouse colitis model assessed as reduction in loss of body weight at 20 mg/kg, ip bid administered for 3 days post DNBS challenge; type: functional, organism-based
[22] = tested on: Mus musculus; test: In vivo inhibition of NAMPT in DNBS-induced BALB/c mouse colitis model assessed as reduction in hemorrhagic ulcerations at 20 mg/kg, ip bid administered for 3 days post DNBS challenge; type: functional, organism-based
[23] = tested on: Mus musculus; test: In vivo inhibition of NAMPT in DNBS-induced BALB/c mouse colitis model assessed as reduction in erosion at 20 mg/kg, ip bid administered for 3 days post DNBS challenge; type: functional, organism-based
[24] = tested on: Mus musculus; test: In vivo inhibition of NAMPT in DNBS-induced BALB/c mouse colitis model assessed as reduction in mucosal congestion at 20 mg/kg, ip bid administered for 3 days post DNBS challenge; type: functional, organism-based
[25] = tested on: Liver; test: Drug metabolism in human liver microsomes assessed as pyridine N-oxidation by measuring biphenyl-2-carboxamide formation after 60 mins in presence of NADPH-regenerating system by LC-UV analysis; type: ADME, microsome; conditions: 1 h; how it was run: as §2
[26] = tested on: Liver; test: Drug metabolism in human liver microsomes assessed as pyridine N-oxidation by measuring 7-(4-(pyridin-3-yl)-1H-1,2,3-triazol-1-yl)heptanoic acid formation after 60 mins in presence of NADPH-regenerating system by LC-UV analysis; type: ADME, microsome; how it was run: as §2
[27] = tested on: Liver; test: Drug metabolism in Wistar Han rat liver microsomes assessed as pyridine N-oxidation by measuring biphenyl-2-carboxamide formation after 60 mins in presence of NADPH-regenerating system by LC-UV analysis; type: ADME, microsome; conditions: 1 h; how it was run: as §2
[28] = tested on: Liver; test: Drug metabolism in Wistar Han rat liver microsomes assessed as pyridine N-oxidation by measuring 7-(4-(pyridin-3-yl)-1H-1,2,3-triazol-1-yl)heptanoic acid formation after 60 mins in presence of NADPH-regenerating system by LC-UV analysis; type: ADME, microsome; how it was run: as §2
[29] = Homo sapiens, SH-SY5Y, 56 h, read-out: EC50

Nicotinamide phosphoribosyltransferase (Mus musculus, UniProt Q99KQ4), sequence (Q99KQ4 whole entry): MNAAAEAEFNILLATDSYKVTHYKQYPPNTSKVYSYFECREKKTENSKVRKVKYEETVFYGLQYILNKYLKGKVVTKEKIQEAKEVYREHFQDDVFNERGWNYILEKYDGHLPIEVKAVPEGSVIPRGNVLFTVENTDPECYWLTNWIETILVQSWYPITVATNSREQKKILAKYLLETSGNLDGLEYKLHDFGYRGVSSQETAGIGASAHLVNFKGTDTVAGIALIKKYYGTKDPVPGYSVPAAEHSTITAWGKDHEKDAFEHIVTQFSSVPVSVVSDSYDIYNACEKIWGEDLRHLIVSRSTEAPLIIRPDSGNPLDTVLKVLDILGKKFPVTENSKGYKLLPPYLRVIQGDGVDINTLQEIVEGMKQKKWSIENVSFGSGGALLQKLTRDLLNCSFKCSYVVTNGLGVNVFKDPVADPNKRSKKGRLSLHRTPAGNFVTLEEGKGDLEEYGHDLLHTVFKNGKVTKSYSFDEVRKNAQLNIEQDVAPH
Nicotinamide phosphoribosyltransferase (Homo sapiens, UniProt P43490), sequence (P43490 whole entry): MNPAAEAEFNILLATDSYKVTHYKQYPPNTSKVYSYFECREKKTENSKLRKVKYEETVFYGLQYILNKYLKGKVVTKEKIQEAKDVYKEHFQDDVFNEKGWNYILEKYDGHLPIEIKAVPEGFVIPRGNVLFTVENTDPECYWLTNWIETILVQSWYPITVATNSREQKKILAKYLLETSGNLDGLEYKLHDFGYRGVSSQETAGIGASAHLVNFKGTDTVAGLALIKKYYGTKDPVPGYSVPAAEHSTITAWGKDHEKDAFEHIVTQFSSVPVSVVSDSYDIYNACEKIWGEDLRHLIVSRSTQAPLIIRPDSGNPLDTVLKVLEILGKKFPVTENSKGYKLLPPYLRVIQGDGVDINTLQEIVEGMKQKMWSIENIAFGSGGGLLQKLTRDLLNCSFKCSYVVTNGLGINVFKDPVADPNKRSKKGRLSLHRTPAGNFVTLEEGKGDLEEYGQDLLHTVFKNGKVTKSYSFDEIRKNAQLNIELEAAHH

O=C(CCCCCCCc1cc(-c2cccnc2)[nH]n1)Nc1ccccc1-c1ccccc1
EC50 [1, 29]: 384 nM

Nc1ccccc1-c1ccccc1
Drug metabolism [2]: Metabolite_Detected
Drug metabolism [3]: Metabolite_Detected

c1ccc(-c2ccccc2OCCCc2ccc(-n3cc(-c4cccnc4)nn3)cc2)cc1
EC50 [1, 29]: 71 nM

O=S(=O)(NCCCCCCCCn1cc(-c2cccnc2)nn1)c1ccccc1Br
EC50 [1, 29]: 171 nM

O=C(NCCCCCCCCn1cc(-c2cccnc2)nn1)c1ccccc1-c1ccccc1
EC50 [1, 29]: 194 nM

c1ccc(-c2ccccc2-c2cn(CCCCCCCn3cc(-c4cccnc4)nn3)nn2)cc1
EC50 [1, 29]: 9.1 nM
half-life [4]: 88.8 min
IC50 ([5]; read-out: IC50): 8.1 nM
Stability [6]: Stable
IC50 [7]: 5.8 nM
inhibition [8]: inactive
remaining at 1 h [9]: 87%
Vd [10]: 9.4 L/kg
remaining at 1 h [11]: 47%
clearance [12]: 74 mL/min/kg
Drug metabolism [13]: Metabolite_Detected
Stability [14]: Stable
Drug metabolism [15]: Metabolite_Detected
Stability [16]: Stable
Stability [17]: Stable
AUC at 24 h [18]: 2250 ng·h/mL
IC50 [19]: 7.8 nM

c1ccc(-c2ccccc2OCCCCCCCCn2cc(-c3cccnc3)nn2)cc1
EC50 [1, 29]: 8.2 nM
IC50 ([5]; read-out: IC50): 25.4 nM

c1ccc(-c2ccccc2CNCCCCCCCn2cc(-c3cccnc3)nn2)cc1
EC50 [1, 29]: 237 nM

O=S(=O)(NCCCCCCCn1cc(-c2cccnc2)nn1)c1ccccc1Br
EC50 [1, 29]: 162 nM

C[C@@H]1C[C@H]2[C@@H]3CCC4=CC(=O)C=C[C@]4(C)[C@@]3(F)[C@@H](O)C[C@]2(C)[C@@]1(O)C(=O)CO
inhibition [20]: Active
inhibition [21]: Active
inhibition [22]: Active
inhibition [23]: Active
inhibition [24]: Active

O=C(CCCCCCCc1nnc(-c2cccnc2)[nH]1)Nc1ccccc1-c1ccccc1
EC50 [1, 29]: 82.9 nM
IC50 ([5]; read-out: IC50): 269 nM

O=S(=O)(NCCCCCCn1cc(-c2cccnc2)nn1)c1ccccc1-c1ccccc1
EC50 [1, 29]: 100 nM

O=S(=O)(NCCCCCCCn1cc(-c2cccnc2)nn1)c1ccccc1-c1ccccc1
EC50 [1, 29]: 99.2 nM

c1ccc(-c2ccccc2OCCc2ccc(Cn3cc(-c4cccnc4)nn3)cc2)cc1
EC50 [1, 29]: 2.4 nM
IC50 ([5]; read-out: IC50): 15.6 nM

O=C(Nc1ccccc1-c1ccccc1)OCCCCCCCCn1cc(-c2cccnc2)nn1
EC50 [1, 29]: 255 nM

c1ccc(-c2ccccc2-n2cc(CCCCCCCc3cn(-c4cccnc4)nn3)nn2)cc1
EC50 [1, 29]: > 500 nM

O=C(NCCCCCCn1cc(-c2cccnc2)nn1)c1ccccc1-c1ccccc1
EC50 [1, 29]: 22.2 nM

O=C(NCCCCCCCn1cc(-c2cccnc2)nn1)Nc1ccccc1-c1ccccc1
EC50 [1, 29]: 7 nM
IC50 ([5]; read-out: IC50): 32.4 nM

c1ccc(-c2ccccc2-c2cn(CCCCCCn3cc(-c4cccnc4)nn3)nn2)cc1
EC50 [1, 29]: 36.6 nM

O=C(CCCCCCCc1nnc(-c2cccnc2)o1)Nc1ccccc1-c1ccccc1
EC50 [1, 29]: 370 nM

O=C(CCCCCCCc1cc(-c2cccnc2)on1)Nc1ccccc1-c1ccccc1
EC50 [1, 29]: 59.8 nM
IC50 ([5]; read-out: IC50): 49.9 nM

c1ccc(-c2ccccc2OCc2ccc(CCn3cc(-c4cccnc4)nn3)cc2)cc1
EC50 [1, 29]: 160 nM

O=S(=O)(NCCCCCCCCn1cc(-c2cccnc2)nn1)c1ccccc1-c1ccccc1
EC50 [1, 29]: 12.6 nM
IC50 ([5]; read-out: IC50): 47 nM

c1ccc(-c2ccccc2-c2cn(CCCCCCCCn3cc(-c4cccnc4)nn3)nn2)cc1
EC50 [1, 29]: 74.5 nM

O=C(Nc1ccccc1-c1ccccc1)OCCCCCCCn1cc(-c2cccnc2)nn1
EC50 [1, 29]: 36 nM

O=C(Nc1ccccc1-c1ccccc1)OCCCCCCn1cc(-c2cccnc2)nn1
EC50 [1, 29]: 34 nM

c1ccc(-c2ccccc2-n2cc(CCCCCCCn3cc(-c4cccnc4)nn3)nn2)cc1
EC50 [1, 29]: 55.1 nM

O=C(NCCCCCCCCn1cc(-c2cccnc2)nn1)Nc1ccccc1-c1ccccc1
EC50 [1, 29]: 154 nM

O=C(NCCCCCCCn1cc(-c2ccc[n+]([O-])c2)nn1)c1ccccc1-c1ccccc1
Drug metabolism [25]: Metabolite_Detected
EC50 ([1]; sh-sy5y): Not Active
IC50 [5]: Not Active
Drug metabolism [26]: Metabolite_Detected
Drug metabolism [27]: Metabolite_Detected
Drug metabolism [28]: Metabolite_Detected

c1ccc(-c2ccccc2CNCCCCCCn2cc(-c3cccnc3)nn2)cc1
EC50 [1, 29]: 202 nM

c1ccc(-c2ccccc2-c2cn(CCCCCCCc3cn(-c4cccnc4)nn3)nn2)cc1
EC50 [1, 29]: 84.2 nM

O=C(NCCCCCCn1cc(-c2cccnc2)nn1)Nc1ccccc1-c1ccccc1
EC50 [1, 29]: 43 nM

[O-][n+]1cccc(-c2cn(CCCCCCOc3ccccc3-c3ccccc3)nn2)c1
Drug metabolism [25]: Metabolite_Detected
EC50 ([1]; sh-sy5y): Not Active
IC50 [5]: Not Active
Drug metabolism [26]: Metabolite_Detected
Drug metabolism [27]: Metabolite_Detected
Drug metabolism [28]: Metabolite_Detected

O=S(=O)(NCCCCCCn1cc(-c2cccnc2)nn1)c1ccccc1Br
EC50 [1, 29]: 175 nM

O=C(O)CCCCCCCn1cc(-c2cccnc2)nn1
Drug metabolism [2]: Metabolite_Detected
Drug metabolism [3]: Metabolite_Detected

c1ccc(-c2ccccc2CNCCCCCCCCn2cc(-c3cccnc3)nn2)cc1
EC50 [1, 29]: 205 nM

c1ccc(-c2ccccc2OCCCCCCCn2cc(-c3cccnc3)nn2)cc1
EC50 [1, 29]: 15 nM
IC50 ([5]; read-out: IC50): 31.3 nM

c1ccc(-c2ccccc2Oc2ccc(CCCn3cc(-c4cccnc4)nn3)cc2)cc1
EC50 [1, 29]: > 500 nM

O=C(CCCCCCCc1cnc(-c2cccnc2)s1)Nc1ccccc1-c1ccccc1
EC50 [1, 29]: 5250 nM
